Laboratory results from ChEMBL document CHEMBL4049410, “Novel benzimidazolyl tetrahydroprotoberberines: Design, synthesis, antimicrobial evaluation and multi-targeting exploration” (2017).
Converted amounts (≈) assume the structure as drawn.

Experiments:
Cyberlindnera jadinii = assay: Antifungal activity against Candida utilis after 24 hrs by two-fold serial dilution assay; assay type: functional
How it was run: (§1)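 Twofold serial broth dilution following NCCLS guidance, with Chloromycin, Norfloxacin and Fluconazole as positive controls. MIC in μM is the lowest concentration giving complete inhibition of visible bacterial or fungal growth.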

Aspergillus flavus = assay: Antifungal activity against Aspergillus flavus after 24 hrs by two-fold serial dilution assay; assay type: functional; how it was run: as §1
Pichia norvegensis = assay: Antifungal activity against Candida mycoderma after 24 hrs by two-fold serial dilution assay; assay type: functional; how it was run: as §1
Saccharomyces cerevisiae = assay: Antifungal activity against Saccharomyces cerevisiae after 24 hrs by two-fold serial dilution assay; assay type: functional; how it was run: as §1
Proteus vulgaris = assay: Antibacterial activity against Bacillus proteus ATCC 13315 after 24 hrs by two-fold serial dilution assay; assay type: functional; how it was run: as §1
Shigella dysenteriae = assay: Antibacterial activity against Shigella dysenteriae after 24 hrs by two-fold serial dilution assay; assay type: functional
Staphylococcus aureus [1] = assay: Antibacterial activity against methicillin-resistant Staphylococcus aureus N315 after 24 hrs by two-fold serial dilution assay; assay type: functional; conditions: Staphylococcus aureus, N315, 24 h; read-out: MIC
Pseudomonas aeruginosa = assay: Antibacterial activity against Pseudomonas aeruginosa after 24 hrs by two-fold serial dilution assay; assay type: functional; how it was run: as §1
Bacillus subtilis = assay: Antibacterial activity against Bacillus subtilis after 24 hrs by two-fold serial dilution assay; assay type: functional; how it was run: as §1
Escherichia coli [2] = assay: Antibacterial activity against Escherichia coli JM109 after 24 hrs by two-fold serial dilution assay; assay type: functional; how it was run: as §1
Micrococcus luteus = assay: Antibacterial activity against Micrococcus luteus ATCC 4698 after 24 hrs by two-fold serial dilution assay; assay type: functional, NCTC 2665; how it was run: as §1
Escherichia coli [3] = assay: Antibacterial activity against Escherichia coli DH52 after 24 hrs by two-fold serial dilution assay; assay type: functional; how it was run: as §1
Salmonella typhi = assay: Antibacterial activity against Bacillus typhi after 24 hrs by two-fold serial dilution assay; assay type: functional, Salmonella enterica subsp. enterica serovar Typhi; conditions: Salmonella enterica, 24 h; read-out: MIC
Staphylococcus aureus [4] = assay: Antibacterial activity against Staphylococcus aureus ATCC 25923 after 24 hrs by two-fold serial dilution assay; assay type: functional; how it was run: as §1
Candida albicans = assay: Antifungal activity against Candida albicans ATCC 76615 after 24 hrs by two-fold serial dilution assay; assay type: functional; how it was run: as §1
[5] = Williopsis jadinii, 24 h, read-out: MIC
[6] = Aspergillus flavus, 24 h, read-out: MIC
[7] = Pichia norvegensis, 24 h, read-out: MIC
[8] = Saccharomyces cerevisiae, 24 h, read-out: MIC
[9] = Proteus vulgaris, ATCC 13315, 24 h, read-out: MIC
[10] = Shigella dysenteriae, 24 h, read-out: MIC
[11] = Pseudomonas aeruginosa, 24 h, read-out: MIC
[12] = Bacillus subtilis, 24 h, read-out: MIC
[13] = Escherichia coli, JM109, 24 h, read-out: MIC
[14] = Micrococcus luteus, NCTC 2665, 24 h, read-out: MIC
[15] = Escherichia coli, DH52, 24 h, read-out: MIC
[16] = Staphylococcus aureus, ATCC 25923, 24 h, read-out: MIC

| Compound | MIC (Cyberlindnera jadinii; [5]) | MIC (Aspergillus flavus; [6]) | MIC (Pichia norvegensis; [7]) | MIC (Saccharomyces cerevisiae; [8]) | MIC (Proteus vulgaris; [9]) | MIC (Shigella dysenteriae; [10]) | MIC (Staphylococcus aureus [1]) | MIC (Pseudomonas aeruginosa; [11]) | MIC (Bacillus subtilis; [12]) | MIC (Escherichia coli [2]; [13]) | MIC (Micrococcus luteus; [14]) | MIC (Escherichia coli [3]; [15]) | MIC (Salmonella typhi) | MIC (Staphylococcus aureus [4]; [16]) | MIC (Proteus vulgaris) | MIC (Cyberlindnera jadinii) | MIC (Pseudomonas aeruginosa) | MIC (Bacillus subtilis) | MIC (Escherichia coli [2]) | MIC (Aspergillus flavus) | also measured |
| --- | --- | --- | --- | --- | --- | --- | --- | --- | --- | --- | --- | --- | --- | --- | --- | --- | --- | --- | --- | --- | --- |
| OC(Cn1cncn1)(Cn1cncn1)c1ccc(F)cc1F [FLUCONAZOLE] | 10.9 µM (≈ 3.34 µg/mL) | 836 µM (≈ 256 µg/mL) | 26.1 µM (≈ 7.99 µg/mL) | 52.2 µM (≈ 16 µg/mL) |  |  |  |  |  |  |  |  |  |  |  |  |  |  |  |  |  |
| O=C(N[C@H](CO)[C@H](O)c1ccc([N+](=O)[O-])cc1)C(Cl)Cl [CHLORAMPHENICOL] |  |  |  |  | 99 µM (≈ 32 µg/mL) | 99 µM (≈ 32 µg/mL) | 41.3 µM (≈ 13.3 µg/mL) | 99 µM (≈ 32 µg/mL) | 82.5 µM (≈ 26.7 µg/mL) | 82.5 µM (≈ 26.7 µg/mL) | 20.7 µM (≈ 6.69 µg/mL) | 66 µM (≈ 21.3 µg/mL) | 82.5 µM (≈ 26.7 µg/mL) | 41.3 µM (≈ 13.3 µg/mL) |  |  |  |  |  |  |  |
| COc1ccc2c(c1O)CN1CCc3cc4c(cc3C1C2)OCO4 (centres undefined) | 1050 µM (≈ 341 µg/mL) | 656 µM (≈ 213 µg/mL) | 164 µM (≈ 53.3 µg/mL) | 1570 µM (≈ 512 µg/mL) | 1310 µM (≈ 427 µg/mL) | 1570 µM (≈ 512 µg/mL) | 1310 µM (≈ 427 µg/mL) | 787 µM (≈ 256 µg/mL) | 1570 µM (≈ 512 µg/mL) | 656 µM (≈ 213 µg/mL) | 1570 µM (≈ 512 µg/mL) | 1570 µM (≈ 512 µg/mL) | 787 µM (≈ 256 µg/mL) | 787 µM (≈ 256 µg/mL) |  |  |  |  |  |  | MIC (Candida albicans; Candida albicans, ATCC 76615, 24 h, read-out: MIC): 524 µM (≈ 171 µg/mL) |
| COc1cc(-c2nc3ccccc3n2Cc2cccc(F)c2)c2c(c1O)CN1CCc3cc4c(cc3C1C2)OCO4.Cl (centres undefined) |  |  |  |  |  |  |  |  |  |  |  |  |  |  | 88.5 µM | 106.2 µM | 212.4 µM | 88.5 µM | 70.8 µM | 88.5 µM | MIC (Pichia norvegensis): 70.8 µM; MIC (Micrococcus luteus): 70.8 µM; MIC (Candida albicans): 70.8 µM; MIC (Escherichia coli [3]): 141.6 µM; MIC (Saccharomyces cerevisiae): 35.4 µM; MIC (Staphylococcus aureus [4]): 70.8 µM |
| COc1cc(-c2nc3ccccc3n2Cc2ccc(F)cc2)c2c(c1O)CN1CCc3cc4c(cc3C1C2)OCO4.Cl (centres undefined) |  |  |  |  |  |  |  |  |  |  |  |  |  |  | 182 µM | 182 µM | 182 µM | 182 µM | 182 µM | 182 µM | MIC (Shigella dysenteriae): 145.6 µM; MIC (Pichia norvegensis): 218.4 µM; MIC (Micrococcus luteus): 182 µM; MIC (Candida albicans): 182 µM; MIC (Escherichia coli [3]): 182 µM; MIC (Saccharomyces cerevisiae): 36.4 µM; MIC (Staphylococcus aureus [4]): 109.2 µM |
